Calls of active or inactive are those of the source. The rule behind the calls is not given here.
What was measured:
[1] = biological target: T1, Prostaglandin E synthase (Homo sapiens) (UniProt O14684); experiment: Inhibition of full-length microsomal PGES-1 (unknown origin) expressed in Escherichia coli Rosetta(DE3) using PGH2 as substrate assessed as PGH2 conversion to PGE2 at 10 uM incubated 15 mins prior to substrate addition measured after 1 min by EIA
T1 sequence (whole entry): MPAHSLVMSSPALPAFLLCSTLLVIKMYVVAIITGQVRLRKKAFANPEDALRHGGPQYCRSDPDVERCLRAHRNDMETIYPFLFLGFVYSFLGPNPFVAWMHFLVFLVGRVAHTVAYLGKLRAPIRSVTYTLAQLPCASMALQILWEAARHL

[2] = biological target: T1, Prostaglandin E synthase (Homo sapiens); experiment: Competitive inhibition of full-length microsomal PGES-1 (unknown origin) expressed in Escherichia coli Rosetta(DE3) using PGH2 as substrate incubated for 5 mins prior to substrate addition relative to control in presence of increased substrate concentration
[3] = biological target: T1, Prostaglandin E synthase (Homo sapiens); experiment: Competitive inhibition of full-length microsomal PGES-1 (unknown origin) expressed in Escherichia coli Rosetta(DE3) using PGH2 as substrate incubated for 5 mins prior to substrate addition relative to control
[4] = biological target: T2, Polyunsaturated fatty acid 5-lipoxygenase (Homo sapiens) (UniProt P09917); experiment: Inhibition of 5-LOX-mediated LTB4 formation in human whole blood at 10 uM incubated for 20 mins prior to substrate addition measured after 0.5 hrs by EIA in presence of calcium ionophore A23187
T2 sequence (whole entry): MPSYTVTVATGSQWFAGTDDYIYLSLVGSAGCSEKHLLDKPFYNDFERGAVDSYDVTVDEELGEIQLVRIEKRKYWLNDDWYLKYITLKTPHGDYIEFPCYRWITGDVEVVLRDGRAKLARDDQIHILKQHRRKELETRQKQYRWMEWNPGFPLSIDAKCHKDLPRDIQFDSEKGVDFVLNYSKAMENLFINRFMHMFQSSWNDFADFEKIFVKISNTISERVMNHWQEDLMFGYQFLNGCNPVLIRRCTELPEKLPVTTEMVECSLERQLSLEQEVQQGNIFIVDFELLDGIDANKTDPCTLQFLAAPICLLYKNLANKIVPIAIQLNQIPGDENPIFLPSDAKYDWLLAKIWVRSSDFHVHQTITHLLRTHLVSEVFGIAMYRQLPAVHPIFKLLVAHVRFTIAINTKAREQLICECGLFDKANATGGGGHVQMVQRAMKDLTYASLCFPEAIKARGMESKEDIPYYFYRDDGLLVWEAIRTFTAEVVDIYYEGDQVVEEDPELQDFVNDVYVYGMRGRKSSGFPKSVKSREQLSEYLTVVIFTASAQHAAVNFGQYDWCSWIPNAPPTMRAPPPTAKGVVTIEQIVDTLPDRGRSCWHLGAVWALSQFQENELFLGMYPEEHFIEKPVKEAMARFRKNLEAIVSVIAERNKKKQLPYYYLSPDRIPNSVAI
Summary of the method: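 Human whole blood was stimulated with calcium ionophore A23187 (final 20 μg/mL) for 0.5 h at 37 °C to induce LTB4 formation. Compounds were tested at 10 μM.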

[5] = biological target: T1, Prostaglandin E synthase (Homo sapiens); experiment: Competitive inhibition of full-length microsomal PGES-1 (unknown origin) expressed in Escherichia coli Rosetta(DE3) using PGH2 as substrate preincubated for 15 mins relative to control in presence of higher glutathione disulfide concentration
Summary of the method: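 This GSSG control repeated the cofactor competition setup, with added GSH replaced by GSSG at the same final mass-volume percentage. 2.5 mM GSH was always present, and PGH2 was 17 μM. Preincubation was 15 min at 4 °C. Zero inhibition was set from the GSH activity curve, and PGE2 was read by EIA. Mean ± SEM, n = 3.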

[6] = biological target: T3, Prostaglandin E synthase (Homo sapiens, UniProt O14684); experiment: Inhibition of PGES-1 in human whole blood assessed as LPS-induced PGE2 formation incubated for 15 mins prior to LPS addition measured after 24 hrs by EIA
T3 sequence (O14684 whole entry): T1 sequence (whole entry)
Summary of the method: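 Fresh heparinized blood came from healthy volunteers free of NSAIDs for at least 14 days. It was preincubated 15 min at 37 °C with compound or DMSO vehicle. LPS (final 100 μg/mL) was then added for 24 h at 37 °C. Plasma was obtained by centrifugation at 4 °C, and PGE2 was read by EIA.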

[7] = biological target: T3, Prostaglandin E synthase; experiment: Inhibition of full-length microsomal PGES-1 (unknown origin) expressed in Escherichia coli Rosetta(DE3) using PGH2 as substrate assessed as inhibition of PGH2 conversion to PGE2 incubated 15 mins prior to substrate addition measured after 1 min by EIA
Summary of the method: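 Reactions used 2.5 mM cofactor and 17 μM PGH2 for 1 min at 4 °C, then were stopped, and PGE2 was quantified by EIA. IC50 came from dose-response curves. Mean ± SEM, n = 3.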

[8] = biological target: T2, Polyunsaturated fatty acid 5-lipoxygenase (Homo sapiens); experiment: Inhibition of 5-LOX (unknown origin) at 10 uM by human whole blood LTB4 assay
[9] = system: Prostaglandin G/H synthase 2 (COX-2); experiment: Inhibition of COX-2 (unknown origin)-mediated TMPD oxidation using PGG2 as substrate at 100 uM incubated 15 mins prior to substrate addition measured after 36 secs by spectrophotometric analysis; conditions: Homo sapiens
[10] = system: Prostaglandin G/H synthase 1 (COX-1); experiment: Inhibition of COX-1 (unknown origin)-mediated TMPD oxidation using PGG2 as substrate at 100 uM incubated 15 mins prior to substrate addition measured after 36 secs by spectrophotometric analysis; conditions: Homo sapiens
[11] = biological target: T1, Prostaglandin E synthase (Homo sapiens); experiment: Competitive inhibition of full-length microsomal PGES-1 (unknown origin) expressed in Escherichia coli Rosetta(DE3) using PGH2 as substrate preincubated for 15 mins relative to control in presence of 25 mM of cofactor GSH
[12] = biological target: T1, Prostaglandin E synthase (Homo sapiens); experiment: Competitive inhibition of full-length microsomal PGES-1 (unknown origin) expressed in Escherichia coli Rosetta(DE3) using PGH2 as substrate preincubated for 15 mins relative to control in presence of 2.5 mM of cofactor GSH
[13] = biological target: T1, Prostaglandin E synthase (Homo sapiens); experiment: Inhibition of microsomal PGES-1 (unknown origin) expressed in Escherichia coli using PGH2 as substrate assessed as inhibition of PGE2 formation at 10 uM by reversed phase HPLC analysis

Row | inhibition [1] | inhibition [2] | inhibition [3] | inhibition [4] | inhibition [5] | IC50 [6] | IC50 [7] | inhibition [8] | inhibition [9] | inhibition [10] | inhibition [11] | inhibition [12] | inhibition [13] | Compound
1 | 10% |  |  |  |  |  |  |  |  |  |  |  |  | CCOc1cc(/C=C2/C(=O)N(c3ccc(Cl)cc3)N=C2C)ccc1OCC(=O)O
2 |  | 0% | > 60% | < 1% | Active | 300 nM | 4 nM | 20% | < 1% | 2.1% | < 15% | 80% |  | COc1ccc(-c2nnc(SCC(=O)c3ccc4c(c3)Cc3ccccc3-4)nc2-c2ccc(OC)cc2)cc1
3 |  | 0% | > 60% | < 1% | Active | 3800 nM | 1.8 nM | < 1% | 14.7% | < 1% | < 15% | 80% |  | O=C(O)CN1C(=O)/C(=C2/C(=O)N(CC(=O)O)c3ccccc32)SC1=S
4 |  |  |  |  |  |  |  |  |  |  |  |  | 50% | Cc1ccc2oc(-c3cccc(NC(=O)c4ccccc4[N+](=O)[O-])c3)nc2c1
5 |  | 0% | > 60% | < 1% | Active | 6500 nM | 2 nM | < 1% | 12.9% | < 1% | < 15% | 80% |  | CCOC(=O)C1=C(C)N=c2s/c(=C\c3ccc(-c4ccc(Cl)c(C(=O)O)c4)o3)c(=O)n2C1c1ccccc1Cl (stereo not given)

— ChEMBL document CHEMBL2331332 (J Med Chem, 2013)
